In ChEMBL document CHEMBL5303300, “EUbOPEN Chemogenomics Library - Multiplex” (2023):
Values joined by “and” are separate entries in the source; they are usually repeats but may differ in a detail not shown here. Identical values can stand only once.

Tested on: U2OS
Assay: Multiplex assay against U2OS
Type: toxicity, cell-based
Settings: human, number of replicates 2
Procedure, shortened: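 Per cents of healthy-nucleus cells form the tubulin, mitochondrial-mass and membrane-permeability phenotype values. Live cells were stained at seeding with Hoechst33342, BioTracker Green Microtubule Cytoskeleton Dye, MitoTracker Red and Annexin V Alexa Fluor 680. After compound addition they were imaged on a CQ1 microscope at 37°C and 5% CO2, and CellPathfinder machine-learning gating split them into Hoechst high-intensity objects or normal cells, normal cells into healthy, pyknosed or fragmented nuclei, and pyknosed cells into mitotic or apoptotic.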

[1] = 12 h, 1 µM, compound concentration 1 uM
[2] = 12 h, 10 µM, compound concentration 10 uM
[3] = 24 h, 1 µM, compound concentration 1 uM
[4] = 24 h, 10 µM, compound concentration 10 uM
[5] = 48 h, 1 µM, compound concentration 1 uM
[6] = 48 h, 10 µM, compound concentration 10 uM

c1ccc2c(-c3coc4cc(-c5ccc(N6CCNCC6)cc5)cnc34)ccnc2c1
Population Healthy Nuclei (%) [1]: 82% and 84%
Population Mitochondria Different-Phenotype (%) [1]: 0% and 2%
Population Normal (%) [1]: 100%
Population Pyknosed Nuclei (%) [1]: 0% and 10%
Population Tubulin-Different-Phenotype (%) [1]: 84% and 81%
Population Apoptotic (%) [2]: 93% and 90%
Population Healthy Nuclei (%) [2]: 0% and 6%
Population Mitochondria Different-Phenotype (%) [2]: 100% and 75%
Population Mitotic Cells (%) [2]: 6% and 10%
Population Normal (%) [2]: 100% and 98%
Population Pyknosed Nuclei (%) [2]: 95% and 60%
Population Tubulin-Different-Phenotype (%) [2]: 100%
Total Cell Count [2]: 163 and 67
Population Apoptotic (%) [3]: 100% and 76%
Population Healthy Nuclei (%) [3]: 91% and 82%
Population Mitochondria Different-Phenotype (%) [3]: 0%
Population Mitotic Cells (%) [3]: 0% and 23%
Population Normal (%) [3]: 100%
Population Pyknosed Nuclei (%) [3]: 2% and 10%
Population Tubulin-Different-Phenotype (%) [3]: 81% and 82%
Population Apoptotic (%) [4]: 92% and 87%
Population Healthy Nuclei (%) [4]: 0% and 4%
Population Mitotic Cells (%) [4]: 7% and 12%
Population Normal (%) [4]: 98% and 97%
Population Pyknosed Nuclei (%) [4]: 93% and 56%
Population Tubulin-Different-Phenotype (%) [4]: 100% and 66%
Total Cell Count [4]: 160 and 71
Population Apoptotic (%) [5]: 75%
Population Healthy Nuclei (%) [5]: 83% and 84%
Population Mitochondria Different-Phenotype (%) [5]: 0%
Population Mitotic Cells (%) [5]: 25%
Population Normal (%) [5]: 100%
Population Pyknosed Nuclei (%) [5]: 6% and 10%
Population Tubulin-Different-Phenotype (%) [5]: 87%
Population Apoptotic (%) [6]: 91%
Population Healthy Nuclei (%) [6]: 8% and 1%
Population Mitotic Cells (%) [6]: 8%
Population Normal (%) [6]: 98%
Population Pyknosed Nuclei (%) [6]: 39% and 87%
Population Tubulin-Different-Phenotype (%) [6]: 57% and 100%
Total Cell Count [6]: 87 and 164

CS(=O)(=O)c1ccc(C(=O)Nc2cc(F)cc(COc3cc(F)c(Br)cc3CN3CC[C@H](O)C3)c2)c(Cl)c1.O=CO
Population Apoptotic (%) [1]: 33% and 58%
Population Fragmented Nuclei (%) [1]: 2%
Population Normal (%) [1]: 100%
Population Apoptotic (%) [2]: 60% and 54%
Population Normal (%) [2]: 100%
Population Apoptotic (%) [3]: 82% and 66%
Population Fragmented Nuclei (%) [3]: 2% and 3%
Population Normal (%) [3]: 100% and 96%
Population Apoptotic (%) [4]: 61% and 71%
Population Normal (%) [4]: 100% and 99%
Population Apoptotic (%) [5]: 63% and 88%
Population Fragmented Nuclei (%) [5]: 2% and 1%
Population Normal (%) [5]: 100%
Population Apoptotic (%) [6]: 94% and 89%
Population Normal (%) [6]: 98%

CNS(=O)(=O)c1ccc(N(C)C)c(Nc2ncnc3cc(OC)c(OC)cc23)c1
Population Apoptotic (%) [1]: 100% and 61%
Population Healthy Nuclei (%) [1]: 73% and 84%
Population Hoechst High Intensity Objects (%) [1]: 0%
Population Membrane Permeable-Phenotype (%) [1]: 0%
Population Mitochondria Different-Phenotype (%) [1]: 0%
Population Normal (%) [1]: 100% and 99%
Population Pyknosed Nuclei (%) [1]: 11% and 12%
Population Tubulin-Different-Phenotype (%) [1]: 73% and 87%
Population Apoptotic (%) [2]: 50% and 64%
Population Healthy Nuclei (%) [2]: 44% and 86%
Population Hoechst High Intensity Objects (%) [2]: 0%
Population Membrane Permeable-Phenotype (%) [2]: 3% and 2%
Population Mitochondria Different-Phenotype (%) [2]: 0% and 2%
Population Mitotic Cells (%) [2]: 50% and 35%
Population Normal (%) [2]: 100%
Population Pyknosed Nuclei (%) [2]: 20% and 10%
Population Tubulin-Different-Phenotype (%) [2]: 42% and 64%
Total Cell Count [2]: 59 and 156
Population Apoptotic (%) [3]: 60% and 71%
Population Healthy Nuclei (%) [3]: 60% and 88%
Population Hoechst High Intensity Objects (%) [3]: 0%
Population Membrane Permeable-Phenotype (%) [3]: 5% and 1%
Population Mitochondria Different-Phenotype (%) [3]: 0% and 1%
Population Mitotic Cells (%) [3]: 40% and 28%
Population Normal (%) [3]: 100%
Population Pyknosed Nuclei (%) [3]: 16% and 9%
Population Tubulin-Different-Phenotype (%) [3]: 72% and 88%
Population Apoptotic (%) [4]: 87% and 63%
Population Healthy Nuclei (%) [4]: 66% and 82%
Population Hoechst High Intensity Objects (%) [4]: 0%
Population Membrane Permeable-Phenotype (%) [4]: 5% and 3%
Population Mitochondria Different-Phenotype (%) [4]: 5% and 1%
Population Mitotic Cells (%) [4]: 12% and 36%
Population Normal (%) [4]: 100% and 99%
Population Pyknosed Nuclei (%) [4]: 13% and 14%
Population Tubulin-Different-Phenotype (%) [4]: 51% and 64%
Population Apoptotic (%) [5]: 50% and 76%
Population Healthy Nuclei (%) [5]: 69% and 90%
Population Hoechst High Intensity Objects (%) [5]: 0%
Population Membrane Permeable-Phenotype (%) [5]: 4% and 0%
Population Mitochondria Different-Phenotype (%) [5]: 2% and 0%
Population Mitotic Cells (%) [5]: 50% and 23%
Population Normal (%) [5]: 100%
Population Pyknosed Nuclei (%) [5]: 10% and 5%
Population Tubulin-Different-Phenotype (%) [5]: 82% and 92%
Population Apoptotic (%) [6]: 83% and 66%
Population Healthy Nuclei (%) [6]: 52% and 78%
Population Hoechst High Intensity Objects (%) [6]: 0%
Population Membrane Permeable-Phenotype (%) [6]: 13% and 5%
Population Mitochondria Different-Phenotype (%) [6]: 1% and 5%
Population Mitotic Cells (%) [6]: 16% and 33%
Population Normal (%) [6]: 99%
Population Pyknosed Nuclei (%) [6]: 11% and 14%
Population Tubulin-Different-Phenotype (%) [6]: 58% and 68%
